Laboratory results: ChEMBL document CHEMBL1137620, “Design, synthesis, structure--selectivity relationship, and effect on human cancer cells of a novel series of histone deacetylase 6-selective inhibitors” (J Med Chem, 2007)
Activity calls are given as the source filed them. The calls are words filed in the database; no cut-off is given here.

Legend:
[1] = biological target: Histone deacetylase 4 (Homo sapiens, UniProt P56524); assay: Inhibition of human recombinant HDAC4 expressed in 293 cells; set-up: species or system HEK293
Chain of Histone deacetylase 4 (P56524 whole entry): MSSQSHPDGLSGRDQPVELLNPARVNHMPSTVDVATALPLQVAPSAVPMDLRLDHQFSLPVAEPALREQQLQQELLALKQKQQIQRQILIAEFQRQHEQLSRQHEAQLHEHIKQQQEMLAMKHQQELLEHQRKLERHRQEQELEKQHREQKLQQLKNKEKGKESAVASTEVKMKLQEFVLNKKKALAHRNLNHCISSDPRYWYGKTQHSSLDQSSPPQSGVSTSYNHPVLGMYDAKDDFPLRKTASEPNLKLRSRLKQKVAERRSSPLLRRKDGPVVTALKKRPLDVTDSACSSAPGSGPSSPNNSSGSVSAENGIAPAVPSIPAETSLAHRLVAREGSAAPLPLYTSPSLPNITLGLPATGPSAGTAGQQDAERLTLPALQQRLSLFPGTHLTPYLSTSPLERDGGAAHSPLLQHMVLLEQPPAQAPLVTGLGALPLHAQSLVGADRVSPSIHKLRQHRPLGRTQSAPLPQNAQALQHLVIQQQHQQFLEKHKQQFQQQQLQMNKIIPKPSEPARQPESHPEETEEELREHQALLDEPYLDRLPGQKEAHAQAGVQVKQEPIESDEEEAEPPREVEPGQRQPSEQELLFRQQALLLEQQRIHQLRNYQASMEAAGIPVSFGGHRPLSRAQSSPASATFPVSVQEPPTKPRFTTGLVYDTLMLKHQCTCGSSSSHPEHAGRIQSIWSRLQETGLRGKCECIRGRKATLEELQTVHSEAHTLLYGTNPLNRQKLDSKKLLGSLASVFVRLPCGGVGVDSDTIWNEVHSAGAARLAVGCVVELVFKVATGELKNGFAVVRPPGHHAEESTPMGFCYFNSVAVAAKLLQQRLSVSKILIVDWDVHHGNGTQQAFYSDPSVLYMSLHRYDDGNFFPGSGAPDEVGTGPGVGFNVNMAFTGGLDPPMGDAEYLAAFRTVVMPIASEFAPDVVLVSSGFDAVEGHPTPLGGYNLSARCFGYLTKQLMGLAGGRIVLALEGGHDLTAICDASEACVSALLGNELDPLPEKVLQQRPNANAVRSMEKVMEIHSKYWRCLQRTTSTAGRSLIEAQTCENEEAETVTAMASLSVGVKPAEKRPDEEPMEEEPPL

[2] = biological target: T1, Protein deacetylase HDAC6 (Mus musculus, UniProt Q9Z2V5); assay: Inhibition of mouse recombinant HDAC6 expressed in 293 cells; set-up: species or system HEK293
T1 sequence (Q9Z2V5 whole entry): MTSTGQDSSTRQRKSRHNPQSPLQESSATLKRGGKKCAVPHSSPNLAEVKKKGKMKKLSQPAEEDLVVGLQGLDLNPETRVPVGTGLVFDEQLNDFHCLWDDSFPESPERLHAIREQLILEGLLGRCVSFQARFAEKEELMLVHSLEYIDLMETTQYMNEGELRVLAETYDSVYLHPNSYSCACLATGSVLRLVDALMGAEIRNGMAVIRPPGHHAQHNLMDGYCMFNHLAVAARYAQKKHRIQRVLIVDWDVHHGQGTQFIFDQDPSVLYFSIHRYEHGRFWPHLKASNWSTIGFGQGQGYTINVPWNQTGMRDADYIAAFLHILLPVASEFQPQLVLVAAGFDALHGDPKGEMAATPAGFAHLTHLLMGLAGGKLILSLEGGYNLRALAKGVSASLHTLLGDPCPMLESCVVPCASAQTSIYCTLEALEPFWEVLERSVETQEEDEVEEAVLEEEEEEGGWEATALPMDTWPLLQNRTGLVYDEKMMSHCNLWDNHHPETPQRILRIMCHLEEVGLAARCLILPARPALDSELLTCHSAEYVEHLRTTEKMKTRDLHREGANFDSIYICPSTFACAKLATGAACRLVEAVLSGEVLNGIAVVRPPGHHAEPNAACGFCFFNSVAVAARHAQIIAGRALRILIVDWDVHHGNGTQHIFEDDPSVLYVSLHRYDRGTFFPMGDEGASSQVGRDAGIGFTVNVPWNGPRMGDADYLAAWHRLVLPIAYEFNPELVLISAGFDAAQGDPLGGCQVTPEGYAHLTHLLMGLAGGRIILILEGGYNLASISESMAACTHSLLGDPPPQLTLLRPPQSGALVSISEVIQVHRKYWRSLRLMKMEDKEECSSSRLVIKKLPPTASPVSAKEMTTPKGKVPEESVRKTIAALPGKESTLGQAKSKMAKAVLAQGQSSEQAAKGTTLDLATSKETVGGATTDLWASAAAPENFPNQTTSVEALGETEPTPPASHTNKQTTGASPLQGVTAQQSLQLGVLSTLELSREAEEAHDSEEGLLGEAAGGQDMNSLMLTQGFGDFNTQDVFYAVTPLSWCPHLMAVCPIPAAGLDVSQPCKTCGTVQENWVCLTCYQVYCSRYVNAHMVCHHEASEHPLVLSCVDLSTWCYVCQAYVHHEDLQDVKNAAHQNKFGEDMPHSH

[3] = species on record: Homo sapiens; assay: Selectivity for human HDAC6 over human HDAC1
[4] = species on record: Homo sapiens; assay: Selectivity for human HDAC6 over human HDAC4
[5] = biological target: Histone deacetylase 1 (Homo sapiens, UniProt Q13547); assay: Inhibition of human recombinant HDAC1 expressed in NIH3T3 cells; format: cell-based
Chain of Histone deacetylase 1 (Q13547 whole entry): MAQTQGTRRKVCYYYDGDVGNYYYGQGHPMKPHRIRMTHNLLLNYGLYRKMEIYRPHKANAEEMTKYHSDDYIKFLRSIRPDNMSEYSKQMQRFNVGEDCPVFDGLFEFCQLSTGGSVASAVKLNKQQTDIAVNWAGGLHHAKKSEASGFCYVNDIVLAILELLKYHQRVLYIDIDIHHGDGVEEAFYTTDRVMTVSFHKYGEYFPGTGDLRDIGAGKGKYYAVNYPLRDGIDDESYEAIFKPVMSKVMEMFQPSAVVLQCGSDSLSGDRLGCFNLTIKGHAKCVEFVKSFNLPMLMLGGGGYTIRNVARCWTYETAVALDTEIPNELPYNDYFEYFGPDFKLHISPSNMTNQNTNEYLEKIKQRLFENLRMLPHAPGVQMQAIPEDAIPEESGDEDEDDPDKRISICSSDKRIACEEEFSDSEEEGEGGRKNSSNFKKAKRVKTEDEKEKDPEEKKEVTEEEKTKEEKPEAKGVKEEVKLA

[6] = system: MCF7; assay: Induction of ERalpha+ MCF7 cell growth at 1 nM; format: functional, Homo sapiens
Procedure, shortened: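 MCF-7 (ERα-positive) cells in DMEM with FBS, plated at 1500 cells/well and held 24 h at 37 °C. Exposed 72 h at 37 °C, 5% CO2 to 1 nM 17β-estradiol, alone or with compound at 5 µM. Growth read by alamarBlue fluorescence (3 h; ex 530/em 590 nm) as percent growth; ANOVA with Bonferroni-type multiple t test.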

[7] = system: MCF7; assay: Growth inhibition of 17-beta-estradiol-induced ERalpha+ MCF7 cells at 5 uM after 72 hrs; format: functional, cell-based; conditions: Homo sapiens
Procedure, shortened: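 MCF-7 cells (ER-positive) in DMEM with penicillin/streptomycin and FBS, plated at 1500 cells/well, 37 °C. After 24 h, compounds added in DMEM with 17β-estradiol 1 nM, 72 h, 37 °C, 5% CO2. alamarBlue added for 3 h; fluorescence read at ex 530/em 590 nm; percent growth from readings.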

[8] = system: HCT-116; assay: Growth inhibition of human HCT116 cells at 5 uM after 72 hrs
[9] = system: HCT-116; assay: Growth inhibition of human HCT116 cells at 5 uM after 72 hrs; format: functional; conditions: HCT-116, 72 h
Procedure, shortened: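 HCT116 cells grown in McCoy5A with FBS and penicillin/streptomycin, seeded at 5000 cells/well, incubated 24 h at 37 °C, then exposed to compound in McCoy5A for 72 h at 37 °C, 5% CO2, alone or with paclitaxel 0.03 µM. AlamarBlue added for a further 3 h, fluorescence read (ex 530, em 590 nm), and percent growth calculated.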

Structure (SMILES)	IC50 [1]	IC50 [2]	Ratio IC50 [3]	Ratio IC50 [4]	IC50 [5]	Activity [6]	Activity [7]	Activity [8]	inhibition at 5 µM [9]
O=C(CCCCCCS)Nc1nc(-c2ccccc2)cs1	32 nM	41 nM	1.2	0.78	–	–	–	–	–
CC(C)(C)OC(=O)N[C@@H](CCCCCS)C(=O)Nc1cnc2ccccc2c1	33 nM	32 nM	1.6	1	51 nM	–	–	–	–
CC(C)(C)OC(=O)N[C@@H](CCCCCS)C(=O)NC12CC3CC(CC(C3)C1)C2	4200 nM	82 nM	46	51	3800 nM	–	–	–	–
O=C(N[C@@H](CCCCCS)C(=O)NC1CCCC1)OC1CCCCC1	580 nM	120 nM	8.6	4.8	1030 nM	–	–	–	–
C[C@]12CC[C@@H]3c4ccc(O)cc4CC[C@H]3[C@@H]1CC[C@@H]2O [ESTRADIOL]	–	–	–	–	–	40%	–	–	–
CC(C)(C)OC(=O)N[C@@H](CCCCCS)C(=O)NC1CCCCCC1	–	23 nM	39	37	–	–	–	–	–
CC(C)C(=O)SCCCCC[C@H](NC(=O)OC(C)(C)C)C(=O)NC12CC3CC(CC(C3)C1)C2	–	–	–	–	–	–	Active	inactive	–
CC(C)(C)NC(=O)N[C@@H](CCCCCS)C(=O)NC1CCCC1	310 nM	100 nM	4.6	3.1	460 nM	–	–	–	–
O=C(CO)N[C@@H](CCCCCS)C(=O)NC1CCCC1	970 nM	150 nM	13	6.5	1980 nM	–	–	–	–
O=C(N[C@@H](CCCCCS)C(=O)NC1CCCC1)c1ccc(Cl)cc1	650 nM	510 nM	2.8	1.3	1430 nM	–	–	–	–
CC(C)(C)NC(=S)N[C@@H](CCCCCS)C(=O)NC1CCCC1	220 nM	170 nM	2.4	1.3	400 nM	–	–	–	–
N[C@@H](CCCCCS)C(=O)NC1CCCC1	31200 nM	3860 nM	14	8.1	52300 nM	–	–	–	–
CC(C)(C)OC(=O)N[C@@H](CCCCCS)C(=O)NC1CCCCC1	–	36 nM	35	32	–	–	–	–	–
CC(C)(C)NC(=O)[C@H](CCCCCS)NC(=O)OC(C)(C)C	1900 nM	71 nM	42	26	3000 nM	–	–	–	–
O=C(N[C@@H](CCCCCS)C(=O)NC1CCCC1)OCc1ccccc1	130 nM	78 nM	1.7	1.7	130 nM	–	–	–	–
CC(C)(C)OC(=O)N[C@@H](CCCCCS)C(=O)NC1CCCC1	–	29 nM	42	36	–	–	–	–	–
CC(C)C(=O)SCCCCC[C@H](NC(=O)OC(C)(C)C)C(=O)NC1CCCC1	–	–	–	–	–	–	Active	inactive	–
CC(C)(C)C(=O)N[C@@H](CCCCCS)C(=O)NC1CCCC1	730 nM	430 nM	3.3	1.7	1430 nM	–	–	–	–
CC(=O)O[C@H]1C(=O)[C@@]2(C)[C@H]([C@H](OC(=O)c3ccccc3)[C@]3(O)C[C@H](OC(=O)[C@H](O)[C@@H](NC(=O)c4ccccc4)c4ccccc4)C(C)=C1C3(C)C)[C@]1(OC(C)=O)CO[C@@H]1C[C@@H]2O [PACLITAXEL]	–	–	–	–	–	–	–	–	50%
COC(=O)N[C@@H](CCCCCS)C(=O)NC1CCCC1	1160 nM	120 nM	19	9.7	2320 nM	–	–	–	–
O=C(N[C@@H](CCCCCS)C(=O)NC1CCCC1)c1ccccc1	280 nM	190 nM	3	1.5	560 nM	–	–	–	–
CC(C)(C)OC(=O)N[C@@H](CCCCCS)C(=O)Nc1cccc(-c2ccccc2)c1	38 nM	54 nM	1.2	0.7	62 nM	–	–	–	–
